Compound activity deposited in PubChem BioAssay by several laboratories.
Compounds with a hit are over-represented: about 1.6% of the library has one in this group of screens.
Rpn11 block – Rpn11 (PSMD14) deubiquitinase inhibitors, primary screen, biochemical, fluorescence polarization, uHTS. 26S proteasome non-ATPase regulatory subunit 14 (Homo sapiens), O00487. human 26S proteasome, Ub4-pepOG fluorescence polarization; 20S core pre-blocked with epoxomicin. inhibition, % at 20 µM. hit rate 0.59% among 360,000;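 active means inhibition at 20 µM, scaled to each plate's controls, above about 33%, limit read from the data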
Target sequence (O00487 whole entry, looked up): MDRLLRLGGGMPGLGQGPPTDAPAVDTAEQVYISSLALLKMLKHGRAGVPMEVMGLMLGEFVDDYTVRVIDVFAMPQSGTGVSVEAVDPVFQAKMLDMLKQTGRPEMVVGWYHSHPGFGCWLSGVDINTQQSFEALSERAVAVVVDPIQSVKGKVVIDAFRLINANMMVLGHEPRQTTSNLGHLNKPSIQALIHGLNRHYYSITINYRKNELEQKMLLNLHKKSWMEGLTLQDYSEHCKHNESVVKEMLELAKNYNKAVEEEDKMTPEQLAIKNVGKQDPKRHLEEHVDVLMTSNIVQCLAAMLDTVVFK
CSN deneddyl inh – inhibitors of CSN-mediated cullin deneddylation, primary screen, biochemical, fluorescence polarization, uHTS | AID 651999, 2013 | Purified CSN, SCF-Nedd8-OG deneddylation | inhibition, % at 12.5 µM | hit rate 0.38% among 360,000;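 active means pattern-corrected inhibition above about 35%, with an unprinted fluorescence ratio check between 0.5 and 1.5, limit read from the data, passing the limit was not always enough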;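 further: 0% = enzyme with substrate and 100% = substrate without enzyme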
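Assay system: purified human Csn5 enzyme expressed in HEK293T cells; Input: 0.24 nM Csn5 enzyme, final concentration; Reagent: 10 nM SCFSkp2-Nedd8OG; Compound dosing: 12.5 µM single point; Times: reaction 90 min, room temperature; Technique: fluorescence polarization readout.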
TPT1 inh – Candida albicans TPT1 enzyme inhibitors, primary screen, biochemical, fluorescence polarization; tRNA 2'-phosphotransferase TPT1 (Candida albicans SC5314); recombinant caTPT1, FP RNA substrate dephosphorylation; inhibition, % at 5 µM; hit rate 0.81% among 300,000; AID 1962, 2009;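 active means inhibition above the mean of all tested compounds plus 3 SD, set per screening campaign, cut at about 24% in these data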;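 further: plate controls were DMSO alone for no effect and ferristatin control at 100 nM for full effect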
SENP1 FRET inh – human SENP1 catalytic domain inhibitors, primary screen, biochemical, FRET, uHTS | hit rate 0.21% among 360,000 | recombinant SENP1 catalytic domain, CyPet-SUMO1-YPet FRET cleavage | inhibition, % at 10 µM | Sentrin-specific protease 1 (Homo sapiens), Q9P0U3;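 active means inhibition at least 30% at 10 µM, raw YFP signal under a set limit, fluorescence ratio 0.5 to 1.5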;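 further: 0% = enzyme with DMSO and 100% = no enzyme wells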
Target sequence (Q9P0U3 419-644 limits assumed): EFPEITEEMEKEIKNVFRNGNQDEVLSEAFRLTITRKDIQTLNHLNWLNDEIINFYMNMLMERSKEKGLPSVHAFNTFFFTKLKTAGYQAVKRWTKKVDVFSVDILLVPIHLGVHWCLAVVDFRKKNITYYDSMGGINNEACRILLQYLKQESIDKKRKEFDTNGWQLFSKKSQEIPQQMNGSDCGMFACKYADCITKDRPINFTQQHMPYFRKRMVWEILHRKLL
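Test system: hSENP1 catalytic domain, recombinant; Amount: 20 pM final SENP1 enzyme; Medium: Tris pH 8 buffer plus EDTA, NaCl, BME, BSA, NP40, catalase; Schedule: 50 min enzyme reaction, room temperature, light-protected; Technique: FRET fluorescence in CFP and YFP emission channels; Controls: no-enzyme wells low, DMSO-plus-enzyme wells high control.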
HNF4A DNA FP – change in binding of human HNF4A to DNA, primary screen, biochemical, fluorescence polarization, FITC-DNA | hit rate 0.3% among 360,000 | activity change, % at 10 µM | 1 h; in the data active means activity change above about 30%, passing the limit was not always enough
Rpn11 confirm – Rpn11 (PSMD14) deubiquitinase inhibitors, confirmation, biochemical, fluorescence polarization, single concentration; shares compounds with Rpn11 block; purified human 26S proteasome, Ub4-pepOG fluorescence polarization; proteasome pretreated with epoxomicin; inhibition, % at 20 µM; hit rate 29% among 1,900
MMP-2 inh – MMP-2 enzyme inhibition, confirmation, counter-screen for RPN11 inhibitor project, biochemical, fluorescence, single concentration. shares compounds with Rpn11 block. recombinant MMP-2, FRET peptide cleavage fluorescence. inhibition, % at 20 µM. hit rate 4% among 1,900. AID 602330, 2012;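 further: human MMP-2 activated beforehand with APMA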
Thrombin FP – bovine thrombin protease inhibition, confirmation, counter-screen for Rpn11 inhibitor project, biochemical, fluorescence polarization, single concentration. shares compounds with Rpn11 block. bovine thrombin cleavage of Ub4-pepOG. inhibition, % at 20 µM. hit rate 13% among 1,900. AID 602333, 2012;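 active means mean inhibition at least 40% at 20 µM, or signal 3 deviations below plate average, so some actives read negative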;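 further: plate controls were thrombin with DMSO for no effect and buffer wells lacking thrombin for full effect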
* = called active by the depositor; · = no result given; + = active, no number. Unless noted, no stated cut-off is given here; in the data, active means inhibition above about 40%; inactive means the rest.

SMILES | Rpn11 block | CSN deneddyl inh | TPT1 inh | SENP1 FRET inh | HNF4A DNA FP | Rpn11 confirm | MMP-2 inh | Thrombin FP
Clc1ccc(OCc2nn3c(-c4ccco4)nnc3s2)c(Cl)c1 | 90* | 19 | 0 | 1 | -14 | 27 | 6 | 7
COc1ccccc1NC(=O)C1=C(C)Nc2ncnn2C1c1cccs1 (centres undefined) | 78* | 4 | 4 | -1 | 1 | -11 | -6 | -12
Cc1c(Br)c([N+](=O)[O-])nn1CCCC(=O)NC(C)c1ccccc1 (centres undefined) | -6 | 3 | -1 | 1 | -1 | · | · | ·
Cc1ccccc1NC(=S)NCc1cccs1 | 162* | 0 | -3 | 1 | -25 | 0 | -16 | -4
CCCCCCCCCC[N+](C)(C)CC/C=C1/c2ccccc2Sc2ccc(Cl)cc21 | 48* | 9 | 0 | 1 | 10 | 38 | -2 | 1
CCCCn1nnnc1C1(C)CCC(=O)N1Cc1ccc(OC)cc1 (centres undefined) | · | -1 | · | -2 | 0 | · | · | ·
CCOC(=O)/C=c1\s/c(=C\c2ccc(C(F)(F)F)cc2)c(=O)n1CC(=O)NCc1ccco1 | 49* | 12 | 23 | 5 | 10 | 36 | -29 | 38
CC(=O)Nc1ccc(-c2ccnc3c2CC(C)(C(=O)NC(C)C)O3)cc1 (centres undefined) | 3 | 2 | · | 1 | 1 | · | · | ·
N/C(=N\c1nc2c(c(=O)[nH]1)CCC2)Nc1cccc2ccccc12 | 36* | 16 | 3 | -1 | 5 | 47* | -6 | 6
O=C1Nc2ccccc2-n2nnnc2C1N1CCN(CCN2CCOCC2)CC1 (centres undefined) | · | 0 | · | 1 | 1 | · | · | ·
COc1ccc(S(=O)(=O)N2CCC[C@H]2C(=O)N2CCC[C@H]2C(=O)NCc2ccncc2)cc1C | · | 2 | · | 0 | 0 | · | · | ·
O=C(O)c1cccc2c1C(=O)c1ccccc1-2 | -2 | 2 | 0 | 1 | -5 | · | · | ·
COc1ccc2c(c1)CCCC2=O | -2 | 6 | · | 1 | 2 | · | · | ·
CCCN1CCc2c(sc3nc(SCC)n(-c4ccccc4)c(=O)c23)C1 | 36 | 6 | · | -22 | 10 | · | · | ·
Cc1cc(N2CCCC2)ccc1/C=N/n1cnnc1 | 47* | 28 | 3 | -60 | 21 | -23 | -59 | -12
CN(C(=O)COC(=O)c1ccccc1C(=O)c1ccccc1)c1ccccc1 | -2 | 0 | · | 1 | 3 | · | · | ·
COc1ccccc1N=c1scc(-c2ccc3c(c2)NC(=O)CO3)n1CC1CCCO1 (centres undefined) | 6 | 3 | 3 | 0 | 4 | · | · | ·
Cc1sc2nc(CSc3ncn[nH]3)[nH]c(=O)c2c1C | -1 | -10 | 1 | -1 | 0 | · | · | ·
Cc1ccc(C2OCC(C)([N+](=O)[O-])CO2)cc1 (centres undefined) | 5 | 2 | · | 2 | -1 | · | · | ·
O=C(COC(=O)/C=C/c1ccc(Br)o1)Nc1ccc2[nH]c(=O)[nH]c2c1 | 40 | 39 | -5 | -17 | -46 | · | · | ·
COc1ccc(C(=O)Nc2ccc(N3CCCC3)cc2)cc1 | 43* | 13 | 9 | -1 | 9 | 13 | -10 | -6
CSc1nc(N)nc(SCC(=O)CC(=O)OC(C)C)c1C#N | 78* | 9 | -1 | -3 | 3 | -3 | -22 | -17
COc1ccc(-n2cccc2/C=C2/NC(=O)N(c3cccc(Cl)c3)C2=O)cc1 | 41* | -11 | 4 | -1 | 11 | 6 | -18 | 4
CCOC(=O)/C=C1/SCC(=O)N1Cc1ccc(Br)cc1 | -2 | 2 | · | -2 | 1 | · | · | ·
CCCn1c(SCc2nc3sc(C)c(C)c3c(=O)[nH]2)nc2ccccc2c1=O | 41* | 10 | 3 | 9 | 20 | 30 | 4 | 20
SMILES | Rpn11 block | CSN deneddyl inh | TPT1 inh | SENP1 FRET inh | HNF4A DNA FP | Rpn11 confirm | MMP-2 inh | Thrombin FP
C=CCNc1nc(Nc2ccc(OC)c(OC)c2)c2sc(-c3ccccc3)cc2n1 | 6 | 1 | · | -29 | 1 | · | · | ·
Cc1cc(/C=C2\C(=N)N3C(SCc4ccccc4)=NSC3=NC2=O)c(C)n1Cc1ccccc1 | 44* | 5 | 6 | -22 | 17 | -1 | -28 | -36
COc1cc(/C=C2\SC(=S)N(NC(=O)c3ccccc3OC)C2=O)ccc1O | 75* | 5 | · | 9 | 48* | 19 | 12 | -1
COC(=O)c1c(-c2cccnc2)csc1NC(=O)c1ccc2c(c1)OCO2 | 52* | 10 | 21 | -16 | 14 | 52* | -20 | 21
Cc1cc(F)ccc1NCC(=O)Nc1ccccc1Br | -13 | -14 | 0 | -1 | -2 | · | · | ·
COCCNC(=O)c1c(NC(=O)c2nc(SC)ncc2Cl)sc2c1CCCC2 | 81* | 0 | 3 | 31 | 30 | 45* | -48 | 34
COc1ccc(N/C=C/C(=O)C(F)(F)F)cc1 | -2 | -13 | 1 | -9 | -1 | · | · | ·
Cc1nn(-c2ccccc2)c(Cl)c1/C=C1\SC(=S)N(CCCCCC(=O)O)C1=O | 2 | 12 | 0 | 0 | -2 | · | · | ·
O=C(C1CCN(S(=O)(=O)c2ccc(-n3cnnn3)cc2)CC1)N1CCCCC1 | 0 | 2 | -1 | 1 | 3 | · | · | ·
O=C(CCN1CCc2ccccc2C(c2ccccc2)C1)c1ccc2c(c1)OCCO2 (centres undefined) | 57* | 3 | -5 | 1 | -1 | -13 | -29 | -12
CCOc1ccc(C2C(C(=O)c3ccc(C)o3)=C(O)C(=O)N2c2nc(C)c(C(=O)OC)s2)cc1 (centres undefined) | 42* | 21 | 20 | -38 | 19 | -17 | -56 | -7
CC(=O)N1CCc2cc(N=NC3=C(O)CCCC3=O)ccc21 | 56* | 31 | 19 | 47* | 43* | 51* | -7 | 22
